Measurements as given in ChEMBL document CHEMBL4368872, “Synthesis and anticonvulsant activity of phenoxyacetyl derivatives of amines, including aminoalkanols and amino acids” (Medchemcomm, 2018).
Activity calls are given as the source filed them.

Assays:
Mus musculus [1] = assay: Anticonvulsant activity in CF-1 mouse model of subcutaneous pentylenetetrazole-induced seizure assessed as reduction in convulsions at 300 mg/kg, ip measured at 4 hrs post dose; format: functional, organism-based
In short: (§1)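 Mice dosed i.p., then given pentylenetetrazole 85 mg/kg in 0.9% NaCl s.c. into the posterior midline of the neck. Seizures watched for at least 30 min. Scored as protected / tested at 0.5 and 4 h.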

Mus musculus [2] = assay: Anticonvulsant activity in CF-1 mouse model of subcutaneous pentylenetetrazole-induced seizure assessed as reduction in convulsions at 100 mg/kg, ip measured at 0.5 hrs post dose; format: functional, organism-based; in short: as §1
[3] = Neurotoxicity in Sprague-Dawley rat at 30 mg/kg, po measured after 1 hr by rotarod test; format: toxicity, organism-based; settings: in vivo
In short: (§2)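 Rat neurotoxicity after i.p. or p.o. dosing was scored as animals impaired / animals tested at each time point. For p.o. dosing, TD50 was obtained by probit analysis.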

Salmonella typhimurium [4] = assay: Antimutagenic activity against Salmonella typhimurium TA1535 assessed as inhibition of NaN3-induced mutation at 500 ug/plate preincubated for 30 mins followed by top agar addition and measured after 48 hrs in presence of liver S9 fraction by Ames test relative to control; format: organism-based; settings: salmonella enterica subsp. enterica serovar typhimurium, s9, 48 h
[5] = Neurotoxicity in Sprague-Dawley rat at 30 mg/kg, po measured after 2 hrs by rotarod test; format: toxicity, organism-based; settings: in vivo; in short: as §2
[6] = Neurotoxicity in Sprague-Dawley rat at 30 mg/kg, po measured after 0.5 hrs by rotarod test; format: toxicity, organism-based; settings: in vivo; in short: as §2
Mus musculus [7] = assay: Anticonvulsant activity in CF-1 mouse model of maximal electroshock-induced seizure assessed as suppression of tonic hind limb extension at 300 mg/kg, ip measured at 4 hrs post dose; format: functional, organism-based
In short: (§3)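 Mice dosed i.p. and given maximal electroshock at 50 mA. Read-out is protection, reported as number protected / number tested at 0.25, 0.5, 1 and 4 h after dosing.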

[8] = Mutagenicity in Salmonella typhimurium TA100 assessed as mutagenicity index at 50 to 500 ug/plate preincubated for 30 mins followed by top agar addition and measured after 48 hrs in absence of liver S9 fraction by Ames test; format: toxicity; settings: salmonella enterica subsp. enterica serovar typhimurium, s9, 48 h
In short: (§4)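 Ames plate incorporation in S. typhimurium TA100 or TA1535, with or without S9. Overnight culture, compound in DMSO (50–500 µg per plate) and buffer or S9 mix preincubated 30 min at 37 °C, then top agar on glucose minimal agar. Incubated 48 h at 37 °C, revertants counted in triplicate. Vehicle negative control; NaN3 (−S9) and 2AA (+S9) positive controls. MI = revertants with compound / negative-control revertants; MI ≥ 2 with dose-response counts as positive.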

Rattus norvegicus [9] = assay: Anticonvulsant activity in Sprague-Dawley rat model of maximal electroshock-induced seizure assessed as suppression of tonic hind limb extension at 30 mg/kg, po measured at 4 hrs post dose; format: functional, organism-based
In short: (§5)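 Rats given 30 mg/kg p.o. and tested by maximal electroshock at 150 mA. Scored as number protected / number tested (4 per group) at 0.25, 0.5, 1, 2 and 4 h after dosing.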

[10] = Mutagenicity in Salmonella typhimurium TA1535 assessed as mutagenicity index at 50 to 500 ug/plate preincubated for 30 mins followed by top agar addition and measured after 48 hrs in absence of liver S9 fraction by Ames test; format: toxicity; settings: salmonella enterica subsp. enterica serovar typhimurium, s9, 48 h; in short: as §4
Mus musculus [11] = assay: Anticonvulsant activity in CF-1 mouse model of maximal electroshock-induced seizure assessed as suppression of tonic hind limb extension at 100 mg/kg, ip measured at 4 hrs post dose; format: functional, organism-based; in short: as §3
Salmonella typhimurium [12] = assay: Antimutagenic activity against Salmonella typhimurium TA100 assessed as inhibition of NaN3-induced mutation at 50 ug/plate preincubated for 30 mins followed by top agar addition and measured after 48 hrs in presence of liver S9 fraction by Ames test relative to control; format: organism-based; settings: salmonella enterica subsp. enterica serovar typhimurium, s9, 48 h
[13] = Neurotoxicity in CF-1 mouse at 30 mg/kg, ip measured after 0.5 hrs by rotarod test; format: toxicity, organism-based; settings: in vivo
In short: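 Mice dosed i.p. were placed on a 1 in. knurled rod turning at 6 rpm. Toxicity was scored as failure to keep balance for at least 1 min, i.e. falling off three or more times. Results are reported as animals showing toxicity / animals tested at each time point.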

Salmonella typhimurium [14] = assay: Antimutagenic activity against Salmonella typhimurium TA1535 assessed as inhibition of NaN3-induced mutation at 50 ug/plate preincubated for 30 mins followed by top agar addition and measured after 48 hrs in presence of liver S9 fraction by Ames test relative to control; format: organism-based; settings: salmonella enterica subsp. enterica serovar typhimurium, s9, 48 h
Mus musculus [15] = assay: Anticonvulsant activity in CF-1 mouse model of subcutaneous pentylenetetrazole-induced seizure assessed as reduction in convulsions at 30 mg/kg, ip measured at 0.5 hrs post dose; format: functional, organism-based; in short: as §1
Mus musculus [16] = assay: Anticonvulsant activity in CF-1 mouse model of maximal electroshock-induced seizure assessed as suppression of tonic hind limb extension at 30 mg/kg, ip measured at 4 hrs post dose; format: functional, organism-based; in short: as §3
Rattus norvegicus [17] = assay: Anticonvulsant activity in Sprague-Dawley rat model of maximal electroshock-induced seizure assessed as suppression of tonic hind limb extension at 30 mg/kg, po measured at 0.5 hrs post dose; format: functional, organism-based; in short: as §5
[18] = Neurotoxicity in Sprague-Dawley rat at 100 mg/kg, ip measured after 4 hrs by rotarod test; format: toxicity, organism-based; settings: in vivo; in short: as §2
Rattus norvegicus [19] = assay: Anticonvulsant activity in po dosed Sprague-Dawley rat model of maximal electroshock-induced seizure assessed as time required for suppression of tonic hind limb extension; format: functional
In short: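 Rats dosed p.o. and tested by MES at 150 mA. ED50 derived by probit analysis from quantitative dose groups, run at the time of peak effect (hours).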

[20] = Protection index, ratio of TD50 for neurotoxicity in po dosed Sprague-Dawley rat to ED50 for anticonvulsant activity in Sprague-Dawley rat model of maximal electroshock-induced seizure; format: toxicity, organism-based; settings: in vivo, read-out: Ratio TD50/ED50
In short: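 The rat p.o. protective index is TD50 (rotarod) / ED50 (MES, 150 mA). Both values were calculated by probit analysis.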

[21] = Neurotoxicity in Sprague-Dawley rat at 300 mg/kg, ip measured after 1 hr by rotarod test; format: toxicity, organism-based; settings: in vivo; in short: as §2
Mus musculus [22] = assay: Anticonvulsant activity in ip dosed CF-1 mouse model of maximal electroshock-induced seizure assessed as time required for suppression of tonic hind limb extension; format: functional
Rattus norvegicus [23] = assay: Anticonvulsant activity in hippocampal kindling Sprague-Dawley rat model assessed as after discharge time at 100 mg/kg, ip administered as single dose measured after 45 mins; format: functional
In short: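 Rats implanted with a hippocampal electrode and kindled with suprathreshold trains (200 µA, 10 s, 50 Hz) every 30 min for 6 h on alternate days until fully kindled. One week later they received a single i.p. dose. Seizure score (Racine scale) and afterdischarge duration were recorded at 0–135 min and compared with the control stimulus given 15 min before dosing; each animal served as its own control. Values are mean ± SEM.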

Mus musculus [24] = assay: Anticonvulsant activity in CF-1 mouse model of maximal electroshock-induced seizure assessed as suppression of tonic hind limb extension at 110 mg/kg, ip measured at 0.25 hrs post dose; format: functional, organism-based; in short: as §3
Mus musculus [25] = assay: Anticonvulsant activity in CF-1 mouse model of maximal electroshock-induced seizure assessed as suppression of tonic hind limb extension at 110 mg/kg, ip measured at 1 hr post dose; format: functional, organism-based; in short: as §3

| Structure (SMILES) | Activity (Mus musculus [1]) | Activity (Mus musculus [2]) | Activity [3] | inhibition (INH) (Salmonella typhimurium [4]) | Activity [5] | Activity [6] | Activity (Mus musculus [7]) | Activity index [8] | Activity index [10] | Activity (Mus musculus [11]) | inhibition (INH) (Salmonella typhimurium [12]) | Activity [13] | inhibition (INH) (Salmonella typhimurium [14]) | Activity (Mus musculus [15]) | Activity (Mus musculus [16]) | Activity (Rattus norvegicus [17]) | further results |
| --- | --- | --- | --- | --- | --- | --- | --- | --- | --- | --- | --- | --- | --- | --- | --- | --- | --- |
| CCC(O)CNC(=O)COc1c(C)cccc1C (stereo unspecified) | inactive | inactive | Non-Toxic | 27% | Non-Toxic | Non-Toxic | inactive | 0.7 to 1.7 | 0.7 to 1.7 | inactive | 21% | Non-Toxic | 42% | inactive | inactive | Active | Activity (Rattus norvegicus [9]): inactive |
| Cc1cccc(C)c1OCC(=O)N[C@H](C)CO | inactive | inactive | Non-Toxic | 31% | Non-Toxic | Non-Toxic | inactive | 0.7 to 1.7 | 0.7 to 1.7 | inactive | 57% | Non-Toxic | 29% | inactive | inactive | Active | Activity [18]: Non-Toxic; Time (Rattus norvegicus [19]): 0.5 h; selectivity ratio [20]: > 41.6; Activity [21]: Toxic; Time (Mus musculus [22]): 0.25 h; Time (Rattus norvegicus [23]): 86 s; Activity (Mus musculus [24]): Active; Activity (Mus musculus [25]): inactive |
